Screening results deposited in PubChem BioAssay by several laboratories.
Only some compounds are listed: those with a hit (about 10% of all), similar ones and a draw of the others.
WT yeast gro inh: growth inhibition of WT strain, primary screen, mitochondrial fusion inhibitor project, WT and mutant strains, chemical genetic; mitochondrial fusion phenotypic screen; inhibition, % at 10 µM; 2.1% of 190,000 active; AID 1362, 2008; in the data active means inhibition above about 58%; tested in S. cerevisiae
Diaph act CS: compounds boosting diaphorase resazurin reduction – biochemical, uHTS, resorufin fluorescence, counter-screen for diaphorase-coupled primary assays, primary screen; activation factor at 20 µM; AID 1229, 2008; 0.005% of 190,000 active; Diaphorase/resazurin coupled assay, 16 min; stronger effect = higher value; 1 = vehicle wells, 0 = NADH-free wells;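 active means diaphorase activity raised at least twofold by the compound at 20 µM; inactive means activation factor below 2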
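Material: Clostridium kluyveri diaphorase, purified enzyme; Quantity: enzyme 0.07 U/mL final; Medium: HEPES pH 7.4 buffer with MgCl2 and Tween 20; Dosing: single compound dose of 20 µM, 1% DMSO final; Schedule: 16 min reaction at room temperature; Measured by: red resorufin fluorescence at 544/590 nm excitation/emission.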
L major viab: Leishmania major promastigote growth inhibition, primary screen; inhibition, % at 10 µM; AID 1063, 2008; 9% of 200,000 active; Leishmania major promastigotes, resazurin fluorescence viability; in the data active means inhibition above about 50%;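 further: promastigotes grown with compound for 44 hours at 28 °C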
PMI activator: activators of human PMI, primary screen, biochemical, fluorescence intensity, near-Km mannose 6-phosphate; Mannose-6-phosphate isomerase (Homo sapiens), P34949; purified human PMI, coupled resazurin fluorescence, 20 min; stronger effect = higher value; 1 = vehicle control, 0 substrate-free wells; activation factor at 20 µM; 0.005% of 190,000 active; AID 1214, 2008;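 active means activation factor of 2 or more at 20 µM, relative to plate controls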
Target sequence (P34949 whole entry, looked up): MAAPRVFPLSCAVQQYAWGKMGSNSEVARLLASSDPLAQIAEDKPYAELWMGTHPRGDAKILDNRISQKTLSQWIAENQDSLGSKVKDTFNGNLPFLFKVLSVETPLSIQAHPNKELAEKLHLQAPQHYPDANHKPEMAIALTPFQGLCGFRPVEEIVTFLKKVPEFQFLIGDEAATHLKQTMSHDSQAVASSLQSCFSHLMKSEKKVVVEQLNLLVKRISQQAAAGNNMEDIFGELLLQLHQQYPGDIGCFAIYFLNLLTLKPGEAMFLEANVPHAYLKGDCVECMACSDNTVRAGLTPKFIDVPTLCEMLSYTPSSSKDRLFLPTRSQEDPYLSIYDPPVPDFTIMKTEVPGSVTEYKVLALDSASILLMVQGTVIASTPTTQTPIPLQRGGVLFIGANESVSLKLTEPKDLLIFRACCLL
PMI act hi M6P: human PMI activators, high substrate, primary screen, biochemical, fluorescence intensity, near-saturating mannose 6-phosphate; Mannose-6-phosphate isomerase (Homo sapiens), P34949; coupled PMI enzyme assay, resazurin fluorescence, 20 min; stronger effect = higher value; 1 = untreated enzyme, 0 = substrate-free blank; activation factor at 20 µM; 0.34% of 190,000 active; AID 1216, 2008;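 active means activation factor of 2 or more at 20 µM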
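Test system – human PMI in coupled enzyme assay · Timing – 20 min incubation at room temperature · Detection – Diaphorase-driven resazurin-to-resorufin fluorescence, excitation 544, emission 590 nm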
Of the large screens only hits and unclear results are named; the others gave an inactive call; ! = not active in a repeat.

Cc1nc(C)c(C(=O)NNS(=O)(=O)c2ccc3ccccc3c2)s1	none
CC1CCN(C2CCN(S(=O)(=O)c3ccc(F)cc3)CC2)CC1	L major viab 90
CSc1ccc(CN2CCC(CO)(Cc3ccc(Cl)cc3)CC2)cc1	WT yeast gro inh 67, L major viab 87
COc1ccc(/C=N/OCC(=O)N2CC3(C)CC2CC(C)(C)C3)cc1OC (stereo not drawn)	L major viab 65
COc1cc(Nc2nc(-c3ccccc3)c3cc(C)ccc3n2)cc(OC)c1OC	WT yeast gro inh 72.6, L major viab 60.6
CC1CN(C2CCN(S(=O)(=O)c3ccc4ccccc4c3)CC2)CC(C)O1 (stereo not drawn)	L major viab 94
CCn1c(SCc2ccccc2)nnc1-c1ccc(S(=O)(=O)N2CCCCC2)cc1	L major viab 99
CC(C)C(c1nnnn1C1CCCC1)N(C)C1CCCCC1 (stereo not drawn)	none
CCN(CC)CCNc1nc2cc(OC)c(OC)cc2c2nc(-c3ccccc3)nn12	L major viab 100
O=C(CSC1=N/C(=C/c2ccco2)C(=O)N1c1ccc(OC(F)F)cc1)NC1CCS(=O)(=O)C1 (stereo not drawn)	none
O=C1CC(c2ccc(F)cc2)C(n2cncn2)C(O)=C1C1NCCc2ccccc21 (stereo not drawn)	none
CCOC(=O)c1cnc2ccc(OCC)cc2c1N1CCN(c2ccccc2OC)CC1	WT yeast gro inh 79.1
Cc1cc(OCCN2CC(C)OC(C)C2)ccc1[N+](=O)[O-] (stereo not drawn)	L major viab 76
O=C(NCCCN1CCOCC1)c1ccc(Sc2ccc(Br)cc2)c([N+](=O)[O-])c1	L major viab 92
Cn1c(CNc2nc3ccccc3n2C)nc2ccccc21	L major viab 50
COc1ccc(OC)c(S(=O)(=O)N2c3ccccc3CC2C)c1 (stereo not drawn)	L major viab 100
COCCN(C(=S)Nc1c(C)cc(C)cc1C)C(C)c1cccs1 (stereo not drawn)	WT yeast gro inh 65, L major viab 98
O=C(NNS(=O)(=O)c1ccc(Cl)cc1)c1cc(-c2ccccc2)nc2ccccc12	none
CSc1cccc(NC(=S)N2CCC(N(C)C3CCCC3)CC2)c1	L major viab 85.4
CCN(CC)S(=O)(=O)c1cc([N+](=O)[O-])ccc1NNC(=O)Nc1ccccc1OC	L major viab 80
C/C(=N\Nc1nc(N2CCCCC2)nc(N2CCOCC2)n1)c1cccs1	none
CCCC(=O)Nc1ccc(Cl)c(NC(=S)NC(=O)c2ccco2)c1	none
Cc1ccc(S(=O)(=O)c2nc(Nc3ccccc3)sc2Cl)cc1	WT yeast gro inh 78.8
COc1ccc(Br)cc1C(=O)Nc1ccccc1N1CCN(C(=O)c2ccccc2)CC1	L major viab 54.6
CCOc1ccc(S(=O)(=O)NCc2ccc(OC)cc2)c2cccnc12	L major viab 89.9
O=C(Nc1nc(-c2ccccc2)cs1)c1ccccc1NS(=O)(=O)c1ccc(F)cc1	WT yeast gro inh 77.9
COc1ccc(CC2(CO)CCN(Cc3cnn(C)c3C)CC2)cc1	none
O=C(CNC1CCCCC1)NN=C(c1ccccc1)c1ccccc1	none
Clc1ccc(/C=N/Nc2ccccn2)cc1	none
CCOC(=O)c1c(C)oc2c1c(C=NCc1ccccn1)c(O)c1ccccc12	L major viab 98.1
CCOC(=O)c1c(-c2ccc(OC)c(OC)c2)csc1NC(=O)C1CCCO1 (stereo not drawn)	L major viab 100
COc1ccc(-c2n[nH]c(C(F)(F)F)c2-c2cc3ccccc3o2)c(O)c1	WT yeast gro inh 94
COc1ccc(-n2c(-c3ccc(Br)cc3)nc(=S)c3c2CCCC3)cc1	WT yeast gro inh 62.9
CCOC(=O)CNC(=S)N1CCn2c(nc3ccccc32)C1	none
CCCC(=O)OCCNc1cc(Sc2nccn2C)c2nonc2c1[N+](=O)[O-]	L major viab 99.9
CCOc1ccc(NC(=O)CC2C(=O)N(c3cccc(OC)c3)C(=O)N2C(C)C)cc1 (stereo not drawn)	none
C/C(=N\Nc1nc(C)c(C)s1)c1ccc([N+](=O)[O-])cc1	none
COc1ccc(NC(=S)N2CCCN(Cc3cc(C)ccc3C)C2)cc1	L major viab 55.5
COc1ccc(C(=O)OCCCN(C)C)cc1OC	L major viab 58
Cc1nn(-c2cc(N3CCNCC3)ccc2[N+](=O)[O-])c(=O)c2ccccc12	L major viab 67.3
O=c1c2ccccc2ncn1CCCCOc1ccc(Br)cc1	none
CCC(C)(C)NC(=O)c1ccc(Sc2nncn2C)c([N+](=O)[O-])c1	L major viab 50
CCOc1nc(Nc2ccc(F)cc2)nc(N2CCN(c3ccc(OC)cc3)CC2)n1	L major viab 70.3
CC(C)(C)n1nnnc1C(c1ccccn1)N(Cc1ccccc1)Cc1ccc(Cl)cc1 (stereo not drawn)	L major viab 53
CC(C)C(=O)c1cn(CC(=O)N2CCCc3ccccc32)c2ccccc12	none
CCOC(=O)c1cnc(-n2nc(C)cc2C)nc1NCCc1ccccc1	WT yeast gro inh 74, L major viab 99
CC(O)CNCCNCc1c(OCc2ccccc2)ccc2ccccc12 (stereo not drawn)	L major viab 100.7
CCO[C@@H]1OC(C(=O)N2CCN(Cc3ccc4c(c3)OCO4)CC2)=C[C@H](C2CCCCC2)[C@H]1CCCO	L major viab 66.8
Cc1ccc(NC(=O)c2cc(Cl)ccc2[N+](=O)[O-])cc1C	none
CCC(=NCCc1c(C)[nH]c2ccccc12)C1=C(O)CC(c2ccccc2)CC1=O (stereo not drawn)	L major viab 96
CCCNC(=S)N1CCN(Cc2ccc3c(c2)OCO3)CC1	none
CC(C)C(c1nnnn1C1CCCC1)N1CCc2ccccc21 (stereo not drawn)	none
O=C(CCCn1c(=O)[nH]c2ccc(Br)cc2c1=O)NCc1ccc(Cl)cc1	none
Cc1cccc2c(N)c3c(nc12)CCCC3 (tested in a mixture with another compound)	L major viab 66.6
COCCCNC(=O)CS(=O)(=O)Cc1nc(-c2cccc(OC)c2)oc1C	WT yeast gro inh 74.8
CSc1ncccc1C(=O)OCc1cccc([N+](=O)[O-])c1	none
S=C(NCC1CCCO1)N1CCN(Cc2ccccc2Cl)CC1 (stereo not drawn)	none
CCCOc1ccc(N2CC(C(=O)Nc3ccc(N4CCOCC4)cc3)CC2=O)cc1 (stereo not drawn)	none
COc1ccccc1NC(=O)CC(=O)CSc1nnc(-c2ccc(C)cc2)n1-c1ccccc1	L major viab 72.1
O=C(Nc1nc2c(s1)CCCC2)c1cc(-c2ccc3c(c2)OCO3)nc2ccccc12	none
COc1cc2c(cc1NC(=O)c1cccc(Br)c1)CCCC2	WT yeast gro inh 73
COc1ccc(C(=O)c2coc(-c3ccccc3C(=O)O)c2C(=O)O)cc1	none
CC(=O)c1c(C)nc2ccccc2c1N	L major viab 95.8
